Data taken from ChEMBL document CHEMBL1127034, “Synthesis, antiproliferative, and antiviral activity of 4-amino-1-(beta-D-ribofuranosyl)pyrrolo[2,3-d]pyridazin-7(6H)-one and related derivatives” (J Med Chem, 1993).

Key:
Calu-1 [1] = test: Tested for in vitro cell growth inhibition of CALU-1 cells; No significant effect; type: functional, cell-based, Homo sapiens
How it was run: (§1)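 Adherent tumor lines in RPMI 1640 + 5% fetal bovine serum (UMSCC-10A: MEM-5). Cells/well: UMSCC-10A, CALU-1, NCI-H1437 and HT-29 2000; NCI-H460 1000; DLD-1 1000; SW-620 7500. Compound added 1 day after plating. Sulforhodamine B readout on day 5 (NCI-H460 and SW-620: day 4). IC50 halves growth rate vs control. Top concentration 100 μM.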

Homo sapiens [2] = species on record: Homo sapiens; test: Tested for in vitro cell growth inhibition of H.Ep. 2 cells; No significant effect; type: functional, cell-based
How it was run: (§2)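 H.Ep.2 cells grown in MEM/Earle's with 15% heat-inactivated calf serum, 5% CO2. 2000 cells/well plated in 5% calf serum; compound added 1 day later. […] Top concentration 100 μM.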

NCI-H417 [3] = test: Tested for in vitro cell growth inhibition of NCI-N417 cells; No significant effect; type: functional, cell-based, Homo sapiens
Human betaherpesvirus 5 [4] = test: Tested for antiviral activity against human cytomegalovirus by plaque assay; type: functional, organism-based
How it was run: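 Towne strain HCMV (plaque-purified P0) on HFF monolayers. Inoculum about 50 PFU in 0.2 mL; compounds dissolved in the overlay medium. IC50 from linear regression of percent inhibition vs log concentration. Ganciclovir positive control; assay sets rejected if it deviated >1.5 SD from its mean response.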

L1210 [5] = test: Tested for in vitro cell growth inhibition of L1210 cells; type: functional, cell-based; settings: Mus musculus
How it was run: (§3)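 L1210 cell number counted at 0, 48 and 96 h across a range of concentrations. Growth rate is the slope of semilog cell number vs time as percent of control (ratio of control to treated doubling time); the 48-96 h rate is used if growth slowed. IC50 halves growth rate. Top concentration 100 μM.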

[6] = Tested for in vitro cell growth inhibition of NCI-H146 cells; No significant effect; type: functional, cell-based, Homo sapiens
Human alphaherpesvirus 1 = test: Tested for antiviral activity against Herpes simplex virus type-1 using enzyme immunoassay
HFF = test: Tested for cytotoxicity in human foreskin fibroblasts at time of HCMV plaque enumeration; type: functional, cell-based
How it was run: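 HFF cells (MEM/Earle's, 10% fetal bovine serum), uninfected cells within HCMV plaque-reduction wells. Drug cytopathology scored visually at 30-fold magnification on a 0-4+ scale on the day of staining for plaque enumeration. IC50 from regression against log concentration.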

[7] = Tested for the inhibition of KB cell growth; type: functional, cell-based; settings: Homo sapiens
How it was run: (§4)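 KB cells (MEM/Hank's, 5% fetal bovine serum). Growth measured spectrophotometrically after crystal violet staining 2 days after drug treatment. IC50 from linear regression of percent inhibition vs log concentration.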

[8] = Tested for in vitro cell growth inhibition of NCI-H1437; type: functional; settings: Homo sapiens; how it was run: as §1
Calu-1 [9] = test: Tested for in vitro cell growth inhibition of CALU-1 cells; type: functional, cell-based; settings: Homo sapiens; how it was run: as §1
Human betaherpesvirus 5 [10] = test: Tested for antiviral activity against human cytomegalovirus by yield reduction assay; type: functional
[11] = Tested for in vitro cell growth inhibition of […] cells; type: functional, cell-based; settings: Homo sapiens; how it was run: as §1
NCI-H460 [12] = test: Tested for in vitro cell growth inhibition of NCI-H460; type: functional, cell-based; settings: Homo sapiens; how it was run: as §1
Homo sapiens [13] = species on record: Homo sapiens; test: Tested for in vitro cell growth inhibition of H.Ep. 2 cells; type: functional, cell-based; settings: HEp-2; how it was run: as §2
NCI-H460 [14] = test: Tested for in vitro cell growth inhibition of NCI-H460 cells; type: functional, cell-based; settings: Homo sapiens; how it was run: as §1
L1210 [15] = test: Tested for in vitro cell growth inhibition of L1210 cells; No significant effect; type: functional, cell-based, Mus musculus; how it was run: as §3
Homo sapiens [16] = species on record: Homo sapiens; test: Tested for in vitro cell growth inhibition of H. Ep. 2 cells; No significant effect; type: functional, cell-based; how it was run: as §2
[17] = Tested for the inhibition against KB cell growth; type: functional, cell-based; settings: Homo sapiens; how it was run: as §4
HT-29 = test: Tested for in vitro cell growth inhibition of HT-29 cells; type: functional, cell-based; settings: Homo sapiens; how it was run: as §1
DLD-1 = test: Tested for in vitro cell growth inhibition of DLD-1 cells; type: functional, cell-based; settings: Homo sapiens; how it was run: as §1
NCI-H417 [18] = test: Tested for in vitro cell growth inhibition of NCI-N417 cells; type: functional, cell-based; settings: Homo sapiens
[19] = Tested for in vitro cell growth inhibition of UMSCC-10A cells; type: functional, cell-based; settings: Homo sapiens; how it was run: as §1
[20] = Tested for in vitro cell growth inhibition of NCI-H1437 cells; type: functional, cell-based; settings: Homo sapiens; how it was run: as §1
SW-620 = test: Tested for in vitro cell growth inhibition of SW-620 cells; type: functional, cell-based; settings: Homo sapiens; how it was run: as §1
[21] = Tested for in vitro cell growth inhibition of NCI-H146 cells; type: functional, cell-based; settings: Homo sapiens

SMILES: Nc1nnc(O)c2c1ccn2[C@@H]1O[C@H](CO)[C@@H](O)[C@H]1O
- IC50 (Calu-1 [1]): Not Active
- IC50 (Homo sapiens [2]): Not Active
- IC50 (NCI-H417 [3]): Not Active
- IC50 (Human betaherpesvirus 5 [4]): > 100 µM
- IC50 (L1210 [5]): 74 µM
- IC50 [6]: Not Active
- IC50 (Human alphaherpesvirus 1): 90 µM
- IC50 (HFF): > 100 µM

SMILES: Nc1n[nH]c(=O)c2c1c(Br)cn2[C@@H]1O[C@H](CO)[C@@H](O)[C@H]1O
- IC50 [7]: < 1.2 µM
- IC50 (Human betaherpesvirus 5 [4]): 0.1 µM
- IC50 [8]: 0.5 µM
- IC50 (L1210 [5]): 0.1 µM
- IC50 (Human alphaherpesvirus 1): 2 µM
- IC50 (Calu-1 [9]): 0.23 µM
- IC90 (Human betaherpesvirus 5 [10]): 0.04 µM
- IC50 [11]: 1.3 µM
- IC50 (HFF): 2.5 µM
- IC50 (NCI-H460 [12]): 0.5 µM
- IC50 (Homo sapiens [13]): 0.2 µM

SMILES: Nc1nnc(O)c2c1c(Cl)cn2C1O[C@H](CO)[C@@H](O)[C@H]1O (stereo partly specified)
- IC50 [7]: 6.1 µM
- IC50 (Human betaherpesvirus 5 [4]): 0.2 µM
- IC50 (L1210 [5]): 0.23 µM
- IC50 (Human alphaherpesvirus 1): 6.8 µM
- IC90 (Human betaherpesvirus 5 [10]): 0.7 µM
- IC50 (HFF): 2.1 µM

SMILES: Nc1nc2c(ncn2COC(CO)CO)c(=O)[nH]1 [GANCICLOVIR]
- IC50 [7]: > 100 µM
- IC50 (Human betaherpesvirus 5 [4]): 7.7 µM
- IC50 (Human alphaherpesvirus 1): 3.5 µM
- IC90 (Human betaherpesvirus 5 [10]): 1.8 µM
- IC50 (HFF): > 100 µM

SMILES: Nc1nncc2c1c(Br)cn2C1O[C@H](CO)[C@@H](O)[C@H]1O (stereo partly specified)
- IC50 [7]: 12 µM
- IC50 (Human betaherpesvirus 5 [4]): 121 µM
- IC50 (NCI-H460 [14]): 11 µM
- IC50 (Calu-1 [9]): 11 µM
- IC90 (Human betaherpesvirus 5 [10]): 1.4 µM
- IC50 (HFF): 100 µM

SMILES: Nc1nncc2c1ccn2C1O[C@H](CO)[C@@H](O)[C@H]1O (stereo partly specified)
- IC50 (L1210 [15]): Not Active
- IC50 (Human betaherpesvirus 5 [4]): > 100 µM
- IC50 (Homo sapiens [16]): Not Active
- IC50 (Human alphaherpesvirus 1): > 100 µM
- IC50 (HFF): > 100 µM

SMILES: Nc1ncnc2c1c(Br)cn2[C@@H]1O[C@H](CO)[C@@H](O)[C@H]1O
- IC50 [7]: 3 µM
- IC90 (Human betaherpesvirus 5 [10]): 3.5 µM
- IC50 (HFF): 1.2 µM

SMILES: Nc1ncnc2c1ccn2[C@@H]1O[C@H](CO)[C@@H](O)[C@H]1O [TUBERCIDIN]
- IC50 [17]: 1 µM
- IC50 (L1210 [5]): 0.043 µM

SMILES: Nc1nnc(O)c2c1c(I)cn2C1O[C@H](CO)[C@@H](O)[C@H]1O (stereo partly specified)
- IC50 (HT-29): 0.5 µM
- IC50 [7]: 1.2 µM
- IC50 (DLD-1): 0.07 µM
- IC50 (Human betaherpesvirus 5 [4]): 0.4 µM
- IC50 (NCI-H460 [14]): 0.2 µM
- IC50 (L1210 [5]): 0.08 µM
- IC50 (Human alphaherpesvirus 1): 4.5 µM
- IC50 (Calu-1 [9]): 0.07 µM
- IC50 (NCI-H417 [18]): 0.28 µM
- IC50 [19]: 2.5 µM
- IC50 [20]: 0.13 µM
- IC50 (SW-620): 0.23 µM
- IC90 (Human betaherpesvirus 5 [10]): 0.02 µM
- IC50 [21]: 0.42 µM
- IC50 (HFF): 1 µM
- IC50 (Homo sapiens [13]): 0.076 µM

SMILES: O=c1[nH][nH]c(=O)c2c1ccn2[C@@H]1O[C@H](CO)[C@@H](O)[C@H]1O
- IC50 (L1210 [15]): Not Active
- IC50 (Human betaherpesvirus 5 [4]): > 100 µM
- IC50 (Human alphaherpesvirus 1): > 100 µM
- IC50 (HFF): > 100 µM
